The list is not random: actives were taken first. Their share in the collection is about 2.3%.
SKKanGAS inh = S. pyogenes SKKanGAS growth inhibitors in kanamycin, primary screen, streptokinase expression inhibitor project, SKKanGAS strain, BacTiter-Glo luminescence; 6 h; inhibition, % at 7.5 µM; 1.3% of 300,000 active; AID 1662, 2009;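 active means mean replicate score, as percent of positive control median, at least 50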;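 further: strain carries kanamycin resistance gene driven by streptokinase promoter and grows in 40 µg/ml kanamycin; loss of luminescence reflects streptokinase promoter inhibition or plain growth inhibition; 0% = median of DMSO wells and 100% = positive control at its reference dose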
ARFGAP1 inh = inhibitors of rat ARFGAP1 GAP activity, primary screen, biochemical, fluorescence polarization, GDP tracer; ADP-ribosylation factor GTPase-activating protein 1 (Rattus norvegicus), Q62848; Arfgap1-stimulated ARF1 GTP hydrolysis, GDP FP detection; inhibition, % at 16.5 µM; 0.26% of 360,000 active; AID 651572, 2012;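 active means inhibition above a per-plate limit, mean inhibition of low control wells plus 3 SD, cut at about 25% in these data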;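 further: 0% = DMSO wells with enzyme and 100% = wells lacking Arfgap1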
Target sequence (Q62848 1-136 limits assumed): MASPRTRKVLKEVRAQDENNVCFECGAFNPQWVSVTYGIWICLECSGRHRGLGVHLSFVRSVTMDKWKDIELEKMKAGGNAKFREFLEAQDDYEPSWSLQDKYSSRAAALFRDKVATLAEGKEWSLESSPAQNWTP
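system = rat Arfgap1 catalytic domain, aa 1-136 | technique = FP, GDP Alexa 633 tracer displaced from anti-GDP antibody, 620/688 nm | compound = one concentration, 16.5 µM, DMSO 1.26% | medium = HEPES-based buffer, pH 7.5 | timing = compound-enzyme preincubation 20 min, reaction 120 min, detection 60 min, 25 °C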
sPLA2-III inh = human group III sPLA2 inhibitors, primary screen, biochemical, QFRET, BODIPY PC-A2 liposome substrate; QFRET BODIPY PC-A2 liposome hydrolysis, fluorescence; inhibition, % at 12.2 µM; 0.56% of 370,000 active; AID 743126, 2013;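 active means inhibition above mean plus 3 SD of compounds lying within the high and low control bounds, cut at about 19% in these data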;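 further: 0% = median of test compound wells and 100% = no enzyme DMSO wells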
Calb FLC = C. albicans growth inhibition with fluconazole, primary screen, CaCi-2 strain, Alamar Blue fluorescence. C. albicans CaCi-2 (fluconazole-resistant clinical isolate) + fluconazole, 48 h. growth inhibition, % (test concentration not listed). 0.57% of 300,000 active;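 active means growth inhibition above about 58% in most replicates, limit read from the data, passing the limit was not always enough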;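 further: all wells also contain fluconazole at 8 µg/ml as a sub-toxic cotreatment; 0% = median of DMSO wells and 100% = median of geldanamycin control wells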
ASAP1 inh = inhibitors of human ASAP1 ArfGAP activity, primary screen, biochemical, fluorescence polarization; Arf-GAP with SH3 domain, ANK repeat and PH domain-containing protein 1 (Homo sapiens), …; 0.19% of 360,000 active; AID 624377, 2012; ASAP1-stimulated ARF1 GTP hydrolysis, GDP FP detection; inhibition, % at 16.5 µM; in the data active means inhibition above about 25%;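 further: 0% = vehicle with enzyme and substrate and 100% = no enzyme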
Target sequence (Q9ULH1 325-724 limits assumed): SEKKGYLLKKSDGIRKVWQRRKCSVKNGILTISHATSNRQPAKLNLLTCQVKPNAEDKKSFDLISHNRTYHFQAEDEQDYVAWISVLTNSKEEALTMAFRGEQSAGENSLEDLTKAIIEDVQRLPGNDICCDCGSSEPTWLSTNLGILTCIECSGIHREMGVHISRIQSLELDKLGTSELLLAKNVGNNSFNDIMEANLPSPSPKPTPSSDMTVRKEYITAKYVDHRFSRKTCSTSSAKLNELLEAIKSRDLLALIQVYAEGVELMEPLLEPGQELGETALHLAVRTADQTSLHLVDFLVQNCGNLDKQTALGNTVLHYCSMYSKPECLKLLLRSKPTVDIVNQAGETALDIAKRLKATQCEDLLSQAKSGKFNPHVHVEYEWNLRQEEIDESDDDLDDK
hGIII sPLA2 conf = human group III sPLA2 inhibitors, confirmation, biochemical, QFRET, triplicate | shares compounds with sPLA2-III inh | recombinant hGIII-sPLA2, BODIPY PC-A2 QFRET fluorescence | inhibition, % at 12.2 µM | 34% of 2,000 active | AID 743280, 2014;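 active means mean inhibition across triplicates above the hit cutoff set in the earlier primary screen, cut at about 19% in these data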;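 further: 0% = enzyme with DMSO and 100% = DMSO wells lacking enzyme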
535nm interf = 535nm fluorescence optical interference, confirmation, artefact control for HGIII-sPLA2 inhibitor project, biochemical, QFRET. shares compounds with sPLA2-III inh. BODIPY FL product fluorescence interference. inhibition, % at 12.2 µM. 8.5% of 2,000 active. AID 743282, 2014;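 active means average inhibition above the solvent-only control mean plus 3 SD, cut at about 6% in these data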;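 further: 0% = DMSO with substrate plus product and 100% = DMSO with substrate alone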
535nm interf DR = 535nm fluorescence optical interference, dose response, artefact control for HGIII-sPLA2 inhibitor project, biochemical, QFRET; IC50, µM; 240 tested, under 10 active; BODIPY FL product fluorescence interference, cell-free; shares compounds with sPLA2-III inh;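 active means IC50 at or below 10 µM; inactive means IC50 above 10 µM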
* marks the source's active call; other numbers are inactive results; ? = inconclusive; nt = not tested or not shown.

SMILES | SKKanGAS inh | ARFGAP1 inh | sPLA2-III inh | Calb FLC | ASAP1 inh | hGIII sPLA2 conf | 535nm interf | others
CC(C)CC[n+]1ccn(-c2nc3ccccc3nc2[N-]S(=O)(=O)c2ccccc2)c1 | 2 | 8 | -1 | -7 | 14 | nt | nt
COc1cc([N+](=O)[O-])ccc1N | 5 | 6 | 28* | 23 | 1 | 2 | -4
C=CCN=C1NC(c2ccc(C(F)(F)F)cc2)C(C(=O)OC)=C(C)N1Cc1ccccc1C(F)(F)F (stereo unspecified) | nt | 18 | 6 | nt | 2 | nt | nt
COc1cc(C(=O)NNC(=S)NC(=O)c2ccc(Cl)cc2)cc(OC)c1OC | 93* | -1 | 26* | -5 | 12 | 30* | -24 | 535nm interf DR=>122
O=c1c2ccccc2sn1-c1ccc(Cl)cc1Cl | nt | -1 | 3 | nt | 0 | nt | nt
Cc1ccc(-n2c(SCC(=O)NNC(=S)Nc3ccccc3)nc3ccccc3c2=O)cc1 | 5 | 0 | 30* | -5 | 11 | 26* | 2
CCCCCCCCN1C(=O)[C@@H](CC(=O)NCc2ccc(C)o2)C[C@@]2(C(=O)OC)C1=C[C@H](C(C)C)O[C@@H]2C1CC1 | nt | nt | -17 | nt | nt | nt | nt
COc1ccc(-c2cc(-c3ccccc3O)[nH]n2)cc1OC | -4 | 14 | -48 | 4 | 19 | nt | nt
CN(C)N1C(N)=C(C#N)C(c2cccc([N+](=O)[O-])c2)C2=C1CC(C)(C)CC2=O (stereo unspecified) | -1 | 9 | 20* | 5 | 1 | 0 | -6
CCc1ccc(NCc2nc3ccccc3c(=O)[nH]2)cc1 | -2 | 5 | -10 | -5 | -9 | nt | nt
COC(=O)c1sc(C(C)(C)C)cc1CSc1ccccc1 | 8 | -3 | 21* | -1 | 2 | -21 | -8
CCCCNC(=O)c1c(O)c2cccc3c2n(c1=O)CCC3 | 17 | 15 | 0 | 3 | -6 | nt | nt
CC(C)(C)c1cc(-c2n[nH]c(=S)n2-c2ccc(Cl)cc2)n[nH]1 | 5 | 5 | 21* | 6 | -7 | 27* | 4
Oc1ccccc1/C=N/n1c(COc2ccccc2)n[nH]c1=S | -3 | 4 | 24* | -10 | 1 | 16 | 2
Cn1c(Oc2cccnc2CN2CCCC2)nc2cc(-c3cccc(C(F)(F)F)c3)sc2c1=O | nt | 7 | -26 | nt | 4 | nt | nt
CCOc1ccc2c(c1)-c1c(ssc1=S)C(C)(C)N2C(=O)CSC1=NCCS1 | 4 | -4 | 36* | -6 | -9 | 20* | -8
O=[N+]([O-])c1ccc(O)c(C2=NNC(c3ccccc3F)C2)c1 (stereo unspecified) | 16 | -1 | -9 | 39 | -8 | nt | nt
O=C(OCc1cn(Cc2ccccc2)nn1)N1CCOCC1 | nt | nt | 8 | nt | nt | nt | nt
Cc1ccc(CNc2ccc(CNc3ncn[nH]3)cc2)cc1 | 1 | 17 | 1 | -40 | 16 | nt | nt
Cc1ccc(NC(=S)NCCSc2ccc(Cl)cc2)cc1 | 8 | 6 | -1 | 4 | -6 | nt | nt
CCCCC1OC(CCc2ccccc2)CC2=C1C(=O)OC(C)(C)O2 (stereo unspecified) | nt | 4 | 2 | nt | -7 | nt | nt
Nc1ccc2nc(-c3ccc(N)c(Cl)c3)[nH]c2c1 | 14 | 1 | 21* | 4 | 12 | 9 | 0
O=C(NC1CCCC1)C(C1CC1)n1c(-c2ccnc3ccccc23)nc2ccccc21 (stereo unspecified) | nt | 10 | 5 | nt | -9 | nt | nt
Cc1ccc(NC(=O)NNC(=O)c2cc3ccccc3cc2O)cc1C | 3 | 6 | 28* | 81* | 8 | 26* | 3
Cc1csc(N(C(=O)Cc2ccccc2F)c2ccccc2)n1 | -6 | 9 | 20* | 18 | 2 | -3 | -12
SMILES | SKKanGAS inh | ARFGAP1 inh | sPLA2-III inh | Calb FLC | ASAP1 inh | hGIII sPLA2 conf | 535nm interf | others
O=S(=O)(NC(=NCc1ccccc1)c1ccccc1)c1ccccc1 | -10 | 7 | -1 | -8 | 3 | nt | nt
O=C(N[C@H](Cc1ccccc1)C(=O)NCc1ccc2c(c1)OCO2)[C@H]1O[C@@H](n2ccc(=O)[nH]c2=O)[C@H](O)[C@@H]1O | nt | -5 | -2 | nt | -14 | nt | nt
Cc1onc(-c2ccccc2)c1C(=O)NNC(=S)NC(=O)c1ccc2c(c1)OCO2 | 98* | 4 | 27* | 4 | 2 | 43* | -11 | 535nm interf DR=>122
COC(=O)c1ccc(C(=O)OC)c(NC(=S)N2CCC(C)CC2)c1 | -3 | 14 | 22* | -10 | -6 | 7 | -6
CC(=O)Nc1ccc(CN(C)c2c(C)nc3ccc(C(=O)N(C)Cc4ccco4)cn23)cc1 | nt | -1 | 1 | nt | 0 | nt | nt
CCCCc1ccc(-c2nc(N)n[nH]2)cc1 | 5 | -8 | -10 | 65 | -5 | nt | nt
Cn1c(SCc2ccccc2Cl)nc2ccccc21 | 17 | -4 | -4 | -4 | -8 | nt | nt
Cc1cccc(NC(=O)CNC(=O)[C@@H](Cc2ccccc2)NC(=O)[C@H]2O[C@@H](n3ccc(N)nc3=O)[C@H](O)[C@@H]2O)c1C | nt | 13 | 10 | nt | 0 | nt | nt
CC1(C(=O)NS(=O)(=O)C2CC2)CCN(C(=O)c2c(F)cccc2F)C1 (stereo unspecified) | nt | 7 | 20* | nt | -8 | 3 | 2
CNC(=S)N/N=C/c1cc(Br)cc(Br)c1O | 35 | 6 | 44* | ? | 2 | 51* | 5 | 535nm interf DR=>122
CC(N)c1csc(Nc2nncc3ccccc23)n1 (stereo unspecified) | nt | 4 | 23* | nt | -10 | 2 | -8
c1ccc(CSc2ccc(-c3ccc4c(c3)OCO4)nn2)cc1 | -3 | -2 | 23* | 4 | -16 | 1 | -7
CC1CCC(NC(=O)C(NS(=O)(=O)c2cccc3nsnc23)C(C)C)CC1 (stereo unspecified) | -9 | -6 | 86* | -1 | -1 | -4 | -7
CCOC(=O)c1cnn(-c2ccccc2)c1NC(=O)CN1CCCCC1 | 3 | 2 | 21* | -2 | 2 | -1 | -7
CC(C)c1ccc(NC(=O)Nc2nc(C(N)COCc3ccccc3)cs2)cc1 (stereo unspecified) | nt | 5 | 22* | nt | 20 | 8 | -3
CCc1ccc(NC(=S)Nc2ccc3cn[nH]c3c2)cc1 | 0 | 18 | 19* | 1 | -5 | 11 | -6
CCN(CC)c1ccc(/C=C/c2cc(-c3ccccc3)c3ccccc3n2)cc1 | 9 | -2 | 25* | 6 | 11 | -22 | 5
COc1ccc2[nH]c(C(=O)N/N=C/c3ccccc3OC)cc2c1 | -4 | 12 | 0 | 3 | 14 | nt | nt
